# Compounds with a hit are over-represented: about 5.9% of the library has one in this group of screens.
# Pf Dd2 growth – P. falciparum Dd2 growth inhibition | SYBR Green, 72 h; hits give low values | activity change, % at 10 µM | 94,000 tested, 2.3% active; in the data active = activity change below about -80%; inconclusive = no clear call, values can overlap the other calls
# T cruzi growth-1 – T. cruzi proliferation inhibition; T. cruzi beta-gal in NIH3T3, GalScreen luminescence, 90 h; inhibition, % at 8.34 µM; 77,000 tested, 5.9% active; AID 624255;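 active = mean inhibition above about 93%, with at least 55% of replicates each passing it, limit read from the data, passing the limit was not always enough; inconclusive = only one of those two conditions holds; inactive = neither condition holds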
# KDM4C inh – KDM4C (human) demethylase inhibition | GST-KDM4C 2-372, H3K9me3 peptide, LANCE TR-FRET | inhibition, % at 12.5 µM | 96,000 tested, 0.15% active | AID 720574;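 active = mean replicate inhibition above about 25%, with at least 55% of replicates also reaching it, limit read from the data, passing the limit was not always enough; inconclusive = only one of those two conditions met; inactive = neither condition met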
#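 Assay system: GST-GASC-1 enzyme fragment 2-372 | Amount: 10 nM enzyme | Medium: HEPES buffer, pH 7.5, plus ascorbate | Reagent: H3K9me3 peptide substrate, Fe(II), 2-oxoglutarate | Doses: Single-point compound screen | Incubation: 30 min demethylation and 1 h detection at room temperature | Measured by: LANCE TR-FRET, excitation 340 nm, emissions 618 and 671 nm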
# IDH1 R132H inh – inhibitors of human IDH1 R132H. 70,000 tested, 0.18% active. inhibition, % at 10 µM. AID 624101. O75874. IDH1 R132H reductase, diaphorase/resazurin fluorescence, 60 min; in the data active = inhibition above about 34%; inconclusive = no clear call, values can overlap the other calls; inactive = below about 11%
# Target sequence (O75874 whole entry R132H): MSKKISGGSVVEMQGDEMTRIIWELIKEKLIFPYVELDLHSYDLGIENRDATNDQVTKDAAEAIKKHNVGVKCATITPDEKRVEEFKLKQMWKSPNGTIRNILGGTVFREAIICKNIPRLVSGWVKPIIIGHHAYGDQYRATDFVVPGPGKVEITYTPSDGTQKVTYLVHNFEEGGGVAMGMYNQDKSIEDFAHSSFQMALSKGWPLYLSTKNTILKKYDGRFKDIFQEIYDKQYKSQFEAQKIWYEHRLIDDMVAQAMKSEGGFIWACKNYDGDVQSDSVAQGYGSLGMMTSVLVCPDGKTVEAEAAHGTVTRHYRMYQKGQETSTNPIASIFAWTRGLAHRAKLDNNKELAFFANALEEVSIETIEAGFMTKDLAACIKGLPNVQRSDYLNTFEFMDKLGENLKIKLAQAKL
# T cruzi growth-2 – inhibitors of T. cruzi proliferation; T. cruzi beta-gal in NIH3T3, GalScreen luminescence, 90 h; AID 651739; shares compounds with T cruzi growth-1; 5,600 tested, 72% active; inhibition, % at 8.35 µM;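 active = mean replicate inhibition above about 95% and at least 55% of replicates individually reaching it, limit read from the data; inconclusive = only one of the two criteria is met; inactive = neither criterion is met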
# T cruzi growth-3 – Trypanosoma cruzi proliferation inhibition; 5,600 tested, 21% active; inhibition, % at 2.09 µM; shares compounds with T cruzi growth-1; T. cruzi beta-gal in NIH3T3, GalScreen luminescence, 90 h;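 active = mean inhibition above about 95%, with at least 55% of replicates also reaching it, limit read from the data; inconclusive = meets just one of the two conditions; inactive = meets neither condition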
# NIH3T3 tox – kills mouse NIH/3T3 fibroblasts | shares compounds with T cruzi growth-1 | NIH/3T3 viability, CellTiter-Glo ATP luminescence, 90 h | cytotoxicity (signal decrease), % at 8.35 µM | 5,600 tested, 14% active | AID 651742;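 active = mean signal decrease across replicates above about 35% based on untreated-well scatter, with enough replicates individually passing, limit read from the data; inconclusive = no rule stated though some were filed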
# NIH3T3 tox 2 – kills mouse NIH/3T3 fibroblasts; AID 651744; shares compounds with T cruzi growth-1; NIH/3T3 viability, CellTiter-Glo ATP luminescence, 90 h; 5,600 tested, 56% active; inhibition, % at 24.9 µM;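 active = mean loss of cell viability signal at or above a set limit, and enough replicates individually reaching it; inconclusive = meets only the mean limit or only the replicate share; inactive = meets neither condition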
# A number is an active result; – = inactive; ? = inconclusive; · = no result shown.
SMILES,Pf Dd2 growth,T cruzi growth-1,KDM4C inh,IDH1 R132H inh,T cruzi growth-2,T cruzi growth-3,NIH3T3 tox,NIH3T3 tox 2
COc1ccc(S(=O)(=O)N2C[C@H](O)COC[C@H]3O[C@H](CC(=O)NCc4ccc(Cl)c(Cl)c4)CC[C@@H]32)cc1,–,?,–,·,–,–,–,44
Cn1c(SCC(=O)N2CCc3ccccc32)nnc1-c1ccco1,·,·,·,–,·,·,·,·
Cc1ccc(S(=O)(=O)Nc2ccc3c(c2)C(=O)N([C@H](C)CO)C[C@@H](C)[C@@H](CN(C)Cc2ccc4c(c2)OCO4)OCCCC[C@@H](C)O3)cc1,–,?,–,–,105.4,–,–,102.0
COC(=O)c1ccc(COc2ccc3c(C)cc(=O)oc3c2)o1,·,·,·,–,·,·,·,·
COC(=O)[C@H]1[C@H](CO)[C@H]2Cn3c(ccc(-c4cccc(OC)c4)c3=O)[C@H]2N1CC1CC1,–,–,–,·,·,·,·,·
C[C@H](CO)N1C[C@H](C)[C@@H](CN(C)S(=O)(=O)c2ccc(F)cc2)Oc2cc(-c3cccc(F)c3)ccc2S1(=O)=O,–,118.3,–,·,96.9,103.8,38.9,41.8
Cc1ccc(NC(=O)CSc2nnc(C)n2-c2ccccc2)cc1C,·,·,·,–,·,·,·,·
C[C@@H]1CN([C@@H](C)CO)S(=O)(=O)c2ccc(Br)cc2O[C@H]1CN(C)Cc1ccncc1,–,100.8,·,·,102.1,98.6,–,–
CN1C(=O)c2cc(NC(=O)c3cccc(Cl)c3)ccc2OC[C@H]2O[C@H](CC(=O)NC3CCCCC3)CC[C@H]21,–,–,–,·,·,·,·,·
C/C=C/c1ccc([C@H]2[C@@H](CO)N3CCCCN(C(=O)Nc4ccc(OC)cc4)C[C@H]23)cc1,–,?,–,·,–,–,–,90
N#C[C@@H]1[C@H](c2ccc(C#CC3CCCCC3)cc2)[C@@H](CO)N1C(=O)Cc1ccccn1,–,99,–,·,96,103,–,99
O=C(NO)c1cccc(C(=O)N/N=C/c2cccc(OCCO)c2)c1,·,·,·,–,·,·,·,·
C[C@@H]1CCCCO[C@@H](CN(C)S(=O)(=O)c2ccc(F)cc2)[C@H](C)CN([C@H](C)CO)C(=O)c2cc(NS(=O)(=O)c3cccs3)ccc2O1,–,–,–,·,·,·,·,·
OC[C@@H]1[C@H](c2ccc(C#CC3(O)CCCC3)cc2)[C@@H]2CN(Cc3cccnc3)CCCCN12,–,101.2,–,·,107.5,–,–,–
C[C@H](CO)N1C[C@H](C)[C@@H](CN(C)C(=O)CN(C)C)Oc2cc(C#CCN(C)C)ccc2S1(=O)=O,–,–,–,–,·,·,·,·
Cc1noc(NS(=O)(=O)c2ccc(NC(=O)C3COc4ccccc4O3)cc2)c1C (stereo not given),·,·,·,–,·,·,·,·
O=C(Nc1ccc(Cl)cc1)N[C@H]1CC[C@@H](CCNC(=O)c2ccccc2F)O[C@H]1CO,–,–,·,–,·,·,·,·
COc1cccc(C(=O)Nc2ccc3c(c2)OC[C@H](C)N(CCc2ccccc2)C[C@H](C)[C@@H](OC)CN(C)C3=O)c1,–,116,–,–,103,–,–,–
COc1ccc(NC(=O)CSc2nc(C)c3c(n2)CCCC3)c([N+](=O)[O-])c1,·,·,·,–,·,·,·,·
CCCC(=O)Nc1ccc2c(c1)C(=O)N(C)C[C@@H](OC)[C@H](C)CN(Cc1cc(F)ccc1F)[C@H](C)CO2,–,–,–,–,·,·,·,·
C[C@@H]1CCCCO[C@@H](CN(C)S(=O)(=O)c2ccc(F)cc2)[C@H](C)CN([C@H](C)CO)C(=O)c2cc(NC(=O)Cc3ccccc3)ccc2O1,–,–,–,–,·,·,·,·
C[C@H]1CN([C@@H](C)CO)C(=O)c2cccc(NC(=O)Nc3ccc(C(F)(F)F)cc3)c2O[C@H]1CN(C)Cc1ccc2c(c1)OCO2,–,99,–,·,106,103,–,98
O=C(C[C@H]1C[C@@H]2c3cc(NC(=O)c4cccnc4)ccc3O[C@@H]2[C@@H](CO)O1)NCCc1ccccc1,–,129,–,–,–,–,–,–
CC(C)CC#Cc1cnc2c(c1)C(=O)N([C@H](C)CO)C[C@H](C)[C@H](CN(C)S(=O)(=O)c1cccs1)O2,–,–,–,–,·,·,·,·
Cc1cccc(-c2ccc([C@H]3[C@@H](CO)N4CCCCN(C(=O)c5ccncc5)C[C@H]34)cc2)c1,–,?,–,·,104.7,–,–,24.5
SMILES,Pf Dd2 growth,T cruzi growth-1,KDM4C inh,IDH1 R132H inh,T cruzi growth-2,T cruzi growth-3,NIH3T3 tox,NIH3T3 tox 2
CS(=O)(=O)N(CC(=O)Nc1ccc(Br)cc1F)c1ccc(F)c(Cl)c1,·,·,·,–,·,·,·,·
O=C(N/N=C/c1ccc(Br)o1)c1ccccc1O,·,·,·,–,·,·,·,·
C[C@H]1CN([C@@H](C)CO)C(=O)Cc2cc(NC(=O)Cc3cn(C)c4ccccc34)ccc2O[C@H]1CN(C)Cc1ccc(Cl)c(Cl)c1,–,100,–,–,107,–,–,–
CCCC#Cc1ccc([C@H]2[C@H]3CN(Cc4ccncc4)CCCCN3[C@H]2CO)cc1,–,94.9,–,·,105.0,–,42.3,80.7
CSc1ccccc1NC(=O)CN(C)S(=O)(=O)c1ccc(C)cc1,·,·,·,–,·,·,·,·
Cn1cnc(CCNC(=O)C[C@@H]2CC[C@@H]3[C@H](COC[C@H](O)CN3C(=O)Nc3ccc(C(F)(F)F)cc3)O2)c1,–,107.2,–,·,–,–,–,–
CN1c2ccc(-c3ccccc3)cc2[C@H]2[C@H](CCN2C(=O)Cc2ccccn2)[C@@H]1CO,–,112.8,–,·,103.0,–,–,–
Cc1ccc(-c2ccc3c(c2)O[C@H](CN(C)C(=O)Nc2ccc(F)cc2)[C@@H](C)CN([C@@H](C)CO)S3(=O)=O)cc1,–,114.2,–,–,103.2,–,40.4,96.1
N#C[C@H]1[C@@H](c2ccc(C3=CCCCC3)cc2)[C@H](CO)N1C(=O)c1cccc(F)c1,–,–,–,·,·,·,·,·
CC(C)C#Cc1ccc2c(c1)O[C@@H](CN(C)Cc1cccnc1)[C@H](C)CN([C@H](C)CO)S2(=O)=O,–,100,–,·,99,–,40,106
COc1ccc(-c2ccc([C@H]3[C@@H](C#N)N(C(=O)NC4CCCCC4)[C@H]3CO)cc2)cc1,–,102,–,·,97,–,–,35

# Screens: PubChem, Broad Institute
